≈ marks a conversion by molar mass, not a printed value.
Columns and labels:
Human alphaherpesvirus 2 [1] = assay: Virus rating is measurement of degree of inhibition of virus-induced cytopathogenic effects and the degree of cytotoxicity produced by the test compound for Herpes simplex virus (HSV) -2; type: functional
How it was run: (§1)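 Virus rating as defined by Southern Research Institute: a selective antiviral score that combines the degree of inhibition of virus-induced cytopathogenic effect with the degree of cytotoxicity from the test compound, determined by a modification of a published method.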

Vero [2] = assay: Minimum inhibitory concentration of cytopathogenic-induced effect was determined against Herpes simplex virus (HSV) -2 in vero cell monolayer culture; type: functional; details: Chlorocebus sabaeus
Vero [3] = assay: Inhibition effect was determined against Herpes simplex virus (HSV) -1 in vero cell monolayer culture; type: functional, Chlorocebus sabaeus
Vero [4] = assay: Inhibition of cytopathogenic effect was determined against Herpes simplex virus (HSV) -2 in vero cell monolayer culture; type: functional; details: Chlorocebus sabaeus
[5] = Virus rating is measurement of degree of inhibition of virus-induced cytopathogenic effects and the degree of cytotoxicity produced by the test compound for influenza type A2; type: functional
Human alphaherpesvirus 2 [6] = assay: Evaluated virus rating for Herpes simplex virus (HSV) -2; type: functional; how it was run: as §1

SMILES	Virus rating (Human alphaherpesvirus 2 [1])	MIC50 (Vero [2])	ID90 (Vero [3])	MIC50 (Vero [4])	Virus rating [5]	Virus rating (Human alphaherpesvirus 2 [6])
Nc1nc(O)c2ncn(CC=C(CO)CO)c2n1	1.5	65.6 µg/mL (≈ 261 µM)	25 µM	–	–	–
Nc1ncnc2c1ncn2CC=C(CO)CO	–	–	–	939 µg/mL (≈ 3990 µM)	0.3	0.6
Nc1nc2c(ncn2COCCO)c(=O)[nH]1 [ACYCLOVIR]	5.1	–	–	4.3 µg/mL (≈ 19.1 µM)	–	–
NC(=O)c1ncn([C@@H]2O[C@H](CO)[C@@H](O)[C@H]2O)n1 [RIBAVIRIN]	–	–	–	–	2.8	–
Nc1ncnc2c1ncn2[C@@H]1O[C@H](CO)[C@@H](O)[C@@H]1O [VIDARABINE]	1.2	–	–	26.8 µg/mL (≈ 100 µM)	–	–

— ChEMBL document CHEMBL1123751, “Synthesis and biological activity of unsaturated carboacyclic purine nucleoside analogues” (J Med Chem, 1987)
